Test results reported in ChEMBL document CHEMBL1145859, “Tethered dimers as NAD synthetase inhibitors with antibacterial activity” (J Med Chem, 2003).
In brackets after ≈: the same amount, converted by molar mass.

Tests used:
[1] = biological target: T1, NH(3)-dependent NAD(+) synthetase (Bacillus subtilis (strain 168), UniProt P08164); experiment: Inhibitory activity against Bacillus subtilis NAD synthetase
T1 sequence (P08164 whole entry): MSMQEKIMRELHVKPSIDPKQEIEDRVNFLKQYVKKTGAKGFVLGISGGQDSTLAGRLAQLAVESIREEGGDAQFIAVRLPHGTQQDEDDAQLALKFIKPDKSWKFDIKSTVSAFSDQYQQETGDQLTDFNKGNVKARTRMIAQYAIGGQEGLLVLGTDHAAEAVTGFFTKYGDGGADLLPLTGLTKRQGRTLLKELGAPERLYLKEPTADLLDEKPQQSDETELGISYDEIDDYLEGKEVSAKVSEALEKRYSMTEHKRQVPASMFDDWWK
Summary of the method: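 Purified recombinant B. subtilis NAD synthetase (2.0 µg/mL) in coupled assay, pH 8.5: 58.5 mM HEPES, 18.5 mM NH4Cl, 19.5 mM KCl, 9.75 mM MgCl2, 1% EtOH, 0.1 mM NaAD, 0.3% BOG, 40 µg/mL yeast ADH, 0.2 mM ATP, 2.5% DMSO. ATP-started, 10 min, guanidine·HCl stop; NADH read at A340 and fluorescence 460 nm, background-subtracted; IC50 from % inhibition at six concentrations.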

Bacillus subtilis = experiment: Minimum inhibitory concentration required against Bacillus subtilis ATCC 14289; type: functional
Summary of the method: (§1)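 Broth doubling-dilution MIC run in duplicate series from 50 µg/mL (1% DMSO final). Each tube received 0.01 mL of inoculum from a log-phase culture (5–6 h, 37 °C) adjusted to about 5 × 10^8 CFU/mL. Incubation 20 h at 37 ± 2 °C. MIC is the lowest concentration with no visible growth. Viability, sterility and reference-antibiotic controls included.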

Staphylococcus aureus [2] = experiment: Minimum inhibitory concentration required against Staphylococcus aureus ATCC 29213; type: functional; summary of the method: as §1
Salmonella enteritidis [3] = experiment: Minimum inhibitory concentration required against Salmonella enteritidis ATCC 13076; type: functional, Salmonella enterica subsp. enterica serovar Enteritidis; details: Salmonella enterica; summary of the method: as §1
Pseudomonas aeruginosa = experiment: Minimum inhibitory concentration required against Pseudomonas aeruginosa ATCC 27853; type: functional; summary of the method: as §1
Salmonella enteritidis [4] = experiment: microbe, parasite or virus in culture; details: Salmonella enterica, ATCC 13076
Staphylococcus aureus [5] = experiment: Minimum inhibitory concentration required against Staphylococcus aureus ATCC 33591; type: functional; summary of the method: as §1
Staphylococcus aureus [6] = experiment: Minimum inhibitory concentration required against Staphylococcus aureus ATCC 33592; type: functional; summary of the method: as §1
Staphylococcus aureus [7] = experiment: Minimum inhibitory concentration required against Staphylococcus aureus ATCC 33593; type: functional; summary of the method: as §1

## C[N+](C)(C)c1ccc(CC(=O)OCCCCCCn2ccc3cc(OCc4ccccc4)ccc32)cc1
[1]
  IC50: 69 µM

## C[n+]1cccc(C(=O)OCCn2ccc3cc([N+](=O)[O-])ccc32)c1
[1]
  IC50: > 1000 µM

## O=C(OCCCCCCCCn1ccc2cc(O)ccc21)c1cccnc1
[1]
  IC50: > 200 µM

## C[N+](C)(C)c1ccc(CC(=O)OCCCCn2ccc3cc([N+](=O)[O-])ccc32)cc1
[1]
  IC50: 89 µM

## C[n+]1cccc(C(=O)OCCCCCCn2ccc3cc(OCc4ccccc4)ccc32)c1
[1]
  IC50: 29 µM

## O=C(OCCCCn1ccc2cc([N+](=O)[O-])ccc21)c1cccnc1
[1]
  IC50: > 1000 µM

## C[n+]1cccc(C(=O)OCCCn2ccc3cc([N+](=O)[O-])ccc32)c1
[1]
  IC50: > 1000 µM

## O=C(OCCCn1ccc2cc([N+](=O)[O-])ccc21)c1cccnc1
[1]
  IC50: > 1000 µM

## COC(=O)c1cc2cc(OCc3ccccc3)ccc2n1CCCCCCCCOC(=O)c1cc[n+](C)cc1
Bacillus subtilis
  MIC: 12.5 µM
Staphylococcus aureus [2]
  MIC: 6.2 µM
[1]
  IC50: 10 µM
Salmonella enteritidis [3]
  MIC: > 50 µM
Pseudomonas aeruginosa
  MIC: > 50 µM

## COc1cc(Cc2cnc(N)nc2N)cc(OC)c1OC [TRIMETHOPRIM]
Salmonella enteritidis [4]
  MIC: 0.5 µM (≈ 0.145 µg/mL)
[1]
  IC50: > 1 µM

## C[N+](C)(C)c1ccc(CC(=O)OCCCCCCCCn2ccc3cc(OCc4ccccc4)ccc32)cc1
Bacillus subtilis
  MIC: 1.5 µM
Staphylococcus aureus [2]
  MIC: 3.1 µM
[1]
  IC50: 20 µM
Salmonella enteritidis [3]
  MIC: > 50 µM
Pseudomonas aeruginosa
  MIC: > 50 µM

## C[N+](C)(C)c1ccc(CC(=O)OCCCCCCCCCn2ccc3cc([N+](=O)[O-])ccc32)cc1
[1]
  IC50: 24 µM

## C[N+](C)(C)c1ccc(CC(=O)OCCCCCCn2ccc3cc([N+](=O)[O-])ccc32)cc1
[1]
  IC50: 84 µM

## COC(=O)c1cc2cc(OCc3ccccc3)ccc2n1CCCCCCCOC(=O)Cc1ccc([N+](C)(C)C)cc1
Staphylococcus aureus [5]
  MIC: 6.2 µM
Bacillus subtilis
  MIC: 1.5 µM
Staphylococcus aureus [2]
  MIC: 1.5 µM
Staphylococcus aureus [6]
  MIC: 3.1 µM
Staphylococcus aureus [7]
  MIC: 3.1 µM
[1]
  IC50: 9 µM
Salmonella enteritidis [3]
  MIC: > 50 µM
Pseudomonas aeruginosa
  MIC: > 50 µM

## COC(=O)c1cc2ccccc2n1CCCCCCCOC(=O)c1ccc[n+](C)c1
[1]
  IC50: 34 µM

## CO[C@H]1/C=C/O[C@@]2(C)Oc3c(C)c(O)c4c(O)c(c(/C=N/N5CCN(C)CC5)c(O)c4c3C2=O)NC(=O)/C(C)=C\C=C\[C@H](C)[C@H](O)[C@@H](C)[C@@H](O)[C@@H](C)[C@H](OC(C)=O)[C@@H]1C [RIFAMPIN]
Bacillus subtilis
  MIC: 1 µM (≈ 0.823 µg/mL)
[1]
  IC50: > 1 µM

## C[n+]1cccc(C(=O)OCCOCCOCCn2ccc3cc(OCc4ccccc4)ccc32)c1
Bacillus subtilis
  MIC: > 50 µM
Staphylococcus aureus [2]
  MIC: > 50 µM
[1]
  IC50: > 200 µM

## C[N+](C)(C)c1ccc(CC(=O)OCCCCn2ccc3cc(OCc4ccccc4)ccc32)cc1
[1]
  IC50: 84 µM

## O=C(OCCCCCCCn1ccc2cc([N+](=O)[O-])ccc21)c1cccnc1
[1]
  IC50: > 1000 µM

## COC(=O)c1cc2ccccc2n1CCCCCCOC(=O)Cc1ccc([N+](C)(C)C)cc1
[1]
  IC50: 24 µM

## O=C(OCCCCCCCCn1ccc2cc([N+](=O)[O-])ccc21)c1cccnc1
[1]
  IC50: > 1000 µM

## COC(=O)c1cc2cc(OCc3ccccc3)ccc2n1CCCCCCCOC(=O)c1ccc[n+](C)c1
Bacillus subtilis
  MIC: 6.2 µM
Staphylococcus aureus [2]
  MIC: 3.1 µM
[1]
  IC50: 18 µM
Salmonella enteritidis [3]
  MIC: > 50 µM
Pseudomonas aeruginosa
  MIC: > 50 µM

## C[n+]1cccc(C(=O)OCCCCCn2ccc3cc([N+](=O)[O-])ccc32)c1
[1]
  IC50: 1000 µM

## COC(=O)c1cc2cc(OCc3ccccc3)ccc2n1CCCCCCCCCOC(=O)Cc1ccc([N+](C)(C)C)cc1
Bacillus subtilis
  MIC: 1.5 µM
Staphylococcus aureus [2]
  MIC: 6.2 µM
[1]
  IC50: 18 µM

## GENTAMICIN
Pseudomonas aeruginosa
  MIC: 2 µM

## O=C(OCCn1ccc2cc([N+](=O)[O-])ccc21)c1cccnc1
[1]
  IC50: > 1000 µM

## C[N+](C)(C)c1ccc(CC(=O)OCCCCCn2ccc3cc([N+](=O)[O-])ccc32)cc1
[1]
  IC50: 70 µM

## COc1ccc2c(ccn2CCCCCCCOC(=O)c2ccc[n+](C)c2)c1
[1]
  IC50: 24 µM

## C[N+](C)(C)c1ccc(CC(=O)OCCCCCn2ccc3cc(OCc4ccccc4)ccc32)cc1
[1]
  IC50: 60 µM

## COC(=O)c1cc2cc(OCc3ccccc3)ccc2n1CCCCCCOC(=O)Cc1ccc([N+](C)(C)C)cc1
[1]
  IC50: 12 µM

## C[n+]1cccc(C(=O)OCCCCn2ccc3cc([N+](=O)[O-])ccc32)c1
[1]
  IC50: > 1000 µM

## COC(=O)c1cc2ccccc2n1CCCCCCCOC(=O)Cc1ccc([N+](C)(C)C)cc1
Bacillus subtilis
  MIC: 1.5 µM
Staphylococcus aureus [2]
  MIC: 12.5 µM
[1]
  IC50: 19 µM
Salmonella enteritidis [3]
  MIC: > 50 µM
Pseudomonas aeruginosa
  MIC: > 50 µM

## C[N+](C)(C)c1ccc(CC(=O)OCCCCCCCCCn2ccc3ccccc32)cc1
[1]
  IC50: 54 µM

## COC(=O)c1cc2cc(OCc3ccccc3)ccc2n1CCCCCCOC(=O)c1ccc[n+](C)c1
[1]
  IC50: 37 µM

## COC(=O)c1cc2ccccc2n1CCCCCCCCOC(=O)c1cc[n+](C)cc1
[1]
  IC50: 44 µM

## C[n+]1cccc(C(=O)OCCCCCCn2ccc3cc([N+](=O)[O-])ccc32)c1
[1]
  IC50: 500 µM

## O=C(OCCCCCn1ccc2cc([N+](=O)[O-])ccc21)c1cccnc1
[1]
  IC50: > 1000 µM

## C[n+]1cccc(C(=O)OCCCCCCCn2ccc3ccccc32)c1
[1]
  IC50: 95 µM

## C[n+]1cccc(C(=O)OCCCCCCCCn2ccc3cc(OCc4ccccc4)ccc32)c1
Staphylococcus aureus [5]
  MIC: 12.5 µM
Bacillus subtilis
  MIC: 6.2 µM
Staphylococcus aureus [2]
  MIC: 1.5 µM
Staphylococcus aureus [6]
  MIC: 6.2 µM
Staphylococcus aureus [7]
  MIC: 3.1 µM
Salmonella enteritidis [3]
  MIC: 50 µM
Pseudomonas aeruginosa
  MIC: 50 µM

## COc1cccc(OC)c1C(=O)N[C@@H]1C(=O)N2[C@@H]1SC(C)(C)[C@@H]2C(=O)O
Staphylococcus aureus [5]
  MIC: 32 µM (≈ 12.2 µg/mL)
Staphylococcus aureus [2]
  MIC: 1 µM (≈ 0.38 µg/mL)
Staphylococcus aureus [6]
  MIC: 32 µM (≈ 12.2 µg/mL)
Staphylococcus aureus [7]
  MIC: 32 µM (≈ 12.2 µg/mL)
[1]
  IC50: > 1 µM

## C[n+]1cccc(C(=O)OCCCCCCCCCn2ccc3ccccc32)c1
[1]
  IC50: 48 µM

## COC(=O)c1cc2ccccc2n1CCCCCCCCCOC(=O)c1ccc[n+](C)c1
[1]
  IC50: 34 µM

## COC(=O)c1cc2cc(OCc3ccccc3)ccc2n1CCCCCCCCOC(=O)Cc1ccc([N+](C)(C)C)cc1
[1]
  IC50: 20 µM

## O=C(OCCCCCCn1ccc2cc([N+](=O)[O-])ccc21)c1cccnc1
[1]
  IC50: > 1000 µM

## COC(=O)c1cc2ccccc2n1CCCCCCCCOC(=O)Cc1ccc([N+](C)(C)C)cc1
Bacillus subtilis
  MIC: 6.2 µM
Staphylococcus aureus [2]
  MIC: 3.1 µM
[1]
  IC50: 14 µM
Salmonella enteritidis [3]
  MIC: > 50 µM
Pseudomonas aeruginosa
  MIC: > 50 µM

## C[N+](C)(C)c1ccc(CC(=O)OCCCCCCCCn2ccc3ccccc32)cc1
[1]
  IC50: 63 µM

## COC(=O)c1cc2cc(OCc3ccccc3)ccc2n1CCCCCCCCCOC(=O)c1ccc[n+](C)c1
[1]
  IC50: 27 µM

## C[n+]1cccc(C(=O)OCCCCCn2ccc3cc(OCc4ccccc4)ccc32)c1
[1]
  IC50: 94 µM
